ChEMBL document CHEMBL1142419, “Antimycobacterial activities of novel 2-(sub)-3-fluoro/nitro-5,12-dihydro-5-oxobenzothiazolo[3,2-a]quinoline-6-carboxylic acid” (Bioorg Med Chem, 2008)
Converted amounts (≈) assume the structure as drawn.

Tests used:
Mus musculus [1] = assay: (§1) Phototoxicity in Swiss albino mouse assessed as erythema incidence at 140 mg/kg, po after 48 hrs of irradiation; type: organism-based; parameters: dose 140 mg/kg, route oral; details: in vivo
Outline: (§2)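 Female Swiss albino mice (about 2 months, 20–25 g), fasted at least 18 h, received a single oral gavage of 140 mg/kg. Groups: six per group; lomefloxacin HCl 140 mg/kg; vehicle 0.5% aqueous sodium carboxymethylcellulose at 10 ml/kg. Mice were UV-irradiated for 4 h (about 18 J/cm²). Both ears were scored for erythema, edema and ear thickness (left/right averaged) pre-dose, at end of irradiation, and at about 24, 48, 72 and 96 h. Ear thickness change from baseline was tested by Student's t-tests.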

Vero = assay: Cytotoxicity against african green monkey Vero cells after 72 hrs by MTT assay; type: cell-based; details: Chlorocebus sabaeus
Outline: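 Vero mammalian cells were exposed to compounds for 72 h, with testing at 62.5 µg/ml. Viability was read as cellular conversion of MTT to formazan (non-radioactive cell proliferation kit), and IC50 was reported.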

[2] = tested on: Mycobacterium tuberculosis; assay: Antimycobacterial activity against Mycobacterium tuberculosis ATCC 35801 infected in CD1 mouse assessed as bacterial load in lung at 50 mg/kg, ip after 10 days; type: functional; details: route intraperitoneal
Outline: (§3)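 Six-week-old female CD-1 mice, six per group, infected intravenously via caudal vein with ~10⁷ viable M. tuberculosis ATCC 35801. Intraperitoneal dosing began 10 days after inoculation and ran 10 days. On day 35 post-infection, spleens and right lungs were removed and homogenized. Serial 10-fold dilutions were plated on 7H10 agar (37 °C, ambient air, 4 weeks). Log CFU compared against vehicle-treated controls.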

Mus musculus [3] = assay: Phototoxicity in Swiss albino mouse assessed as ear thickness at 140 mg/kg, po after 72 hrs of irradiation; type: organism-based; parameters: dose 140 mg/kg, route oral; details: in vivo; outline: as §2
Mus musculus [4] = assay: Phototoxicity in Swiss albino mouse assessed as ear thickness at 140 mg/kg, po after 48 hrs of irradiation; type: organism-based; parameters: dose 140 mg/kg, route oral; details: in vivo; outline: as §2
[5] = tested on: Mycolicibacterium smegmatis; assay: Antimycobacterial activity against Mycobacterium smegmatis MC2 by agar dilution method; type: functional
Outline: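 Agar dilution on Middlebrook 7H11 agar supplemented with OADC, following an NCCLS-like procedure; MIC determined in duplicate against M. smegmatis ATCC 14468 (MC²).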

Mus musculus [6] = assay: Phototoxicity in Swiss albino mouse assessed as ear thickness at 140 mg/kg, po after 96 hrs of irradiation; type: organism-based; parameters: dose 140 mg/kg, route oral; details: in vivo; outline: as §2
[7] = tested on: Mycobacterium tuberculosis; assay: Antimycobacterial activity against Mycobacterium tuberculosis ATCC 35801 infected in CD1 mouse assessed as bacterial load in spleen at 50 mg/kg, ip after 10 days; type: functional; details: route intraperitoneal; outline: as §3
Mus musculus [8] = assay: Phototoxicity in Swiss albino mouse assessed as ear thickness at 140 mg/kg, po after 4 hrs of irradiation; type: organism-based; parameters: dose 140 mg/kg, route oral; details: in vivo; outline: as §2
Mus musculus [9] = assay: as §1; type: organism-based; parameters: dose 140 mg/kg, route oral; details: in vivo; outline: as §2; remark: listed apart in the source
[10] = Inhibition of Mycobacterium smegmatis DNA gyrase supercoiling activity; parameters: species or system Mycolicibacterium smegmatis
Mus musculus [11] = assay: Phototoxicity in Swiss albino mouse assessed as erythema incidence at 140 mg/kg, po after 96 hrs of irradiation; type: organism-based; parameters: dose 140 mg/kg, route oral; details: in vivo; outline: as §2
Mus musculus [12] = assay: Phototoxicity in Swiss albino mouse assessed as erythema incidence at 140 mg/kg, po after 24 hrs of irradiation; type: organism-based; parameters: dose 140 mg/kg, route oral; details: in vivo; outline: as §2
Mus musculus [13] = assay: Phototoxicity in Swiss albino mouse assessed as ear thickness at 140 mg/kg, po after 24 hrs of irradiation; type: organism-based; parameters: dose 140 mg/kg, route oral; details: in vivo; outline: as §2
[14] = tested on: Mycobacterium tuberculosis; assay: Antimycobacterial activity against Mycobacterium tuberculosis H37Rv by agar dilution method; type: functional
Outline: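 MIC by agar dilution on Middlebrook 7H11 agar supplemented with OADC, following an NCCLS-like procedure, run in duplicate. The MDR-TB clinical isolate was resistant to isoniazid, rifampicin, ethambutol and ofloxacin.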

[15] = Selectivity index, ratio of IC50 for african green monkey Vero cells to MIC for Mycobacterium tuberculosis H37Rv; type: functional
Outline: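 Vero cells were exposed for 72 h, with viability read by MTT conversion to formazan to give the IC50. The MIC against H37Rv was by duplicate agar dilution on OADC-supplemented Middlebrook 7H11 agar. Index = Vero IC50 / MIC.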

[16] = tested on: Mycobacterium tuberculosis; assay: Antimycobacterial activity against Mycobacterium tuberculosis ATCC 35801 infected in CD1 mouse assessed as bacterial load in lung at 25 mg/kg, ip after 10 days; type: functional; details: route intraperitoneal; outline: as §3
[17] = tested on: Mycobacterium tuberculosis; assay: Antimycobacterial activity against Mycobacterium tuberculosis ATCC 35801 infected in CD1 mouse assessed as bacterial load in spleen at 25 mg/kg, ip after 10 days; type: functional; details: route intraperitoneal; outline: as §3

CCN(CC)C(=O)C1CCCN(c2cc3c(cc2F)c(=O)c(C(=O)O)c2sc4ccccc4n23)C1 (stereo unspecified)
Activity (Mus musculus [1]): Non-toxic
IC50 (Vero): 126 µM
Log10 cfu [2]: 5.21
Activity (Mus musculus [3]): 0.3 mm
Activity (Mus musculus [4]): 0.29 mm
MIC [5]: 3.15 µM (≈ 1.56 µg/mL)
Activity (Mus musculus [6]): 0.28 mm
Log10 cfu [7]: 5.9
Activity (Mus musculus [8]): 0.29 mm
Activity (Mus musculus [9]): Non-toxic
IC50 [10]: 40 µg/mL (≈ 80.7 µM)
Activity (Mus musculus [11]): Non-toxic
Activity (Mus musculus [12]): Non-toxic
Activity (Mus musculus [13]): 0.29 mm
MIC [14]: 0.18 µM (≈ 0.0892 µg/mL)
Selectivity index [15]: 1576

NNC(=O)c1ccncc1 [ISONIAZID]
IC50 (Vero): > 456 µM
Log10 cfu [16]: 5.86
MIC [5]: 45.6 µM (≈ 6.25 µg/mL)
MIC [14]: 0.36 µM (≈ 0.0494 µg/mL)
Log10 cfu [17]: 4.71

COc1c(N2CCNC(C)C2)c(F)cc2c(=O)c(C(=O)O)cn(C3CC3)c12 (stereo unspecified) [GATIFLOXACIN]
IC50 (Vero): > 155 µM
Log10 cfu [2]: 6.02
MIC [5]: 2.08 µM (≈ 0.781 µg/mL)
Log10 cfu [7]: 6.92
MIC [14]: 1.04 µM (≈ 0.39 µg/mL)
